Experimental data taken from ChEMBL document CHEMBL4808210, “Mapping Chromone-3-Phenylcarboxamide Pharmacophore: Quid Est Veritas?” (J Med Chem, 2021).

Assays:
[1] = molecular target: T1, Amine oxidase [flavin-containing] B (Homo sapiens, UniProt P27338); experiment: (§1) Inhibition of recombinant human MAO-B expressed in baculovirus infected BTI-TN- 5B1-4 insect cells using kynuramine as substrate preincubated for 10 mins in presence of substrate followed by enzyme addition and measured every minute for 30 mins by spectrophotometry analysis; format: cell-based
T1 sequence (P27338 whole entry): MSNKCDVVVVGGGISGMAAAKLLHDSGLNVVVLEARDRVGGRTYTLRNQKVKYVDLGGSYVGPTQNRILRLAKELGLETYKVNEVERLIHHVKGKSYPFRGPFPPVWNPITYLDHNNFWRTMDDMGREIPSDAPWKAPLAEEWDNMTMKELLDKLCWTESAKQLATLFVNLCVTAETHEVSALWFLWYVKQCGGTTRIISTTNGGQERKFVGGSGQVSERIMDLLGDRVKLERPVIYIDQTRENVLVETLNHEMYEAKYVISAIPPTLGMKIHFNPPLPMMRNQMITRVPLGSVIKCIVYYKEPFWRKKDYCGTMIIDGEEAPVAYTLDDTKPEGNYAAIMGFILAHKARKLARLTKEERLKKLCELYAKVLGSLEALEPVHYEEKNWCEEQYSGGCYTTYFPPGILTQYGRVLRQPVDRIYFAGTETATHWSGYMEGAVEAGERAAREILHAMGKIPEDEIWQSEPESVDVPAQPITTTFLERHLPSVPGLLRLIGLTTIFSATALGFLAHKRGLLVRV

MAO-A = molecular target: T2, MAO-A (Homo sapiens, UniProt P21397); experiment: as §1, with “MAO-A” for “MAO-B”, “cells at 10 uM” for “cells”, “analysis relative to control” for “analysis”; conditions: probe kynuramine, time 40 min
T2 sequence (P21397 whole entry): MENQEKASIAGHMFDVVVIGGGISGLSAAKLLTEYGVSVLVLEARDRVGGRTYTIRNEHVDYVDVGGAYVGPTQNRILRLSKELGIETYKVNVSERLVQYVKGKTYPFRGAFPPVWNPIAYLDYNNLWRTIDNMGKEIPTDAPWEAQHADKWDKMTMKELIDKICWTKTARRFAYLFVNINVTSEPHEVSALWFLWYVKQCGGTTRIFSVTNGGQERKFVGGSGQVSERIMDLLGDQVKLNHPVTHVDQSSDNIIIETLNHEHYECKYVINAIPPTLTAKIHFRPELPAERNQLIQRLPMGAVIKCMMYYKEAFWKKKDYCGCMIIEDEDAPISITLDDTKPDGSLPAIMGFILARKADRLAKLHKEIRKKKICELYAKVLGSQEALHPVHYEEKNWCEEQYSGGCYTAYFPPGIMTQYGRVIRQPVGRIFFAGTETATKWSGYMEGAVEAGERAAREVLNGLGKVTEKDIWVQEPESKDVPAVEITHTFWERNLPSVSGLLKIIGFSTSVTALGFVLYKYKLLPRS
In short: (§2)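 Recombinant hMAO-A and hMAO-B were assayed with kynuramine as substrate. Percent inhibition was taken at 10 μM, the highest concentration tested. Where the hMAO-A IC₅₀ was not reached, it was taken as 10 μM.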

Homo sapiens = species on record: Homo sapiens; experiment: Selectivity index, ratio of IC50 for recombinant human MAO-A expressed in baculovirus infected BTI-TN- 5B1-4 insect cells to IC50 for recombinant human MAO-B expressed in baculovirus infected BTI-TN- 5B1-4 insect cells using kynuramine as substrate preincubated for 10 mins in presence of substrate followed by enzyme addition and measured every minute for 30 mins by spectrophotometry analysis; in short: as §2
[2] = molecular target: T1, Amine oxidase [flavin-containing] B; experiment: Time dependent inhibition of recombinant human MAO-B expressed in baculovirus infected BTI-TN- 5B1-4 insect cells assessed as increase in enzyme activity at IC80 measured after 120 mins; conditions: bti-tn-5b1-4, 2 h
[3] = molecular target: T1, Amine oxidase [flavin-containing] B; experiment: Mixed-type inhibition of recombinant human MAO-B expressed in baculovirus infected BTI-TN- 5B1-4 insect cells at 1 to 5 nM using varying levels of kynuramine as substrate by Lineweaver-Burk plot analysis; conditions: dose 1-5 nM
In short: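 Initial rates of hMAO-B activity were measured at six kynuramine concentrations (10−100 μM), without inhibitor and at three inhibitor concentrations. Kinetic parameters were read from a double-reciprocal Lineweaver−Burk plot. An Ackermann−Potter plot of total enzyme concentration was also constructed.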

SH-SY5Y [4] = experiment: Cytotoxicity against human SH-SY5Y cells assessed as effect on NR uptake at 1 to 10 uM measured after 24 hrs by neutral red uptake assay; format: cell-based; conditions: dose 1-10 µM
In short: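 Differentiated SH-SY5Y cells were exposed to compounds at 1 and 10 μM for 24 h. Lysosomal activity was read as neutral red dye uptake and compared with untreated cells. Mean ± SEM of at least three independent experiments run in triplicate.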

Caco-2 = experiment: Cytotoxicity against human Caco-2 cells assessed as effect on cell viability at 1 to 10 uM measured after 24 hrs by MTT assay; format: cell-based; conditions: caco-2, 24 h, dose 1-10 µM
In short: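 Caco-2 cells, and SH-SY5Y cells first differentiated toward a dopaminergic-like phenotype, were treated for 24 h with compounds at 1 and 10 μM. Metabolic activity was read as MTT reduction to formazan, relative to untreated cells. Mean ± SEM of at least three independent experiments, each in triplicate.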

HUVEC [5] = experiment: Cytotoxicity against HUVEC cells at 10 uM incubated for 24 to 48 hrs by Celltiter-Glo assay relative to control; format: cell-based; conditions: human, time 24-48 hrs
In short: (§3)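 Cells (HEK-293, HUVEC, MCF-7) exposed to test compounds at 10 μM for 24 h; cytotoxicity read in triplicate with a luminescence kit measuring intracellular ATP levels.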

HEK293 [6] = experiment: Cytotoxicity against HEK293 cells at 10 uM incubated for 24 to 48 hrs by Celltiter-Glo assay relative to control; format: cell-based; conditions: human, hek293, 10 µM, time 24-48 hrs; in short: as §3
MCF7 [7] = experiment: Cytotoxicity against human MCF7 cells at 10 uM incubated for 24 to 48 hrs by Celltiter-Glo assay relative to control; format: cell-based; conditions: mcf7, 10 µM, time 24-48 hrs; in short: as §3
HUVEC [8] = experiment: Cytotoxicity against HUVEC cells incubated for 24 to 48 hrs by Celltiter-Glo assay; format: cell-based, Homo sapiens; conditions: huvec
HEK293 [9] = experiment: Cytotoxicity against HEK293 cells incubated for 24 to 48 hrs by Celltiter-Glo assay; format: cell-based, Homo sapiens
MCF7 [10] = experiment: Cytotoxicity against human MCF7 cells incubated for 24 to 48 hrs by Celltiter-Glo assay; format: cell-based
hERG = hERG (Homo sapiens, UniProt Q12809); experiment: Inhibition of human ERG at 10 uM incubated for 2 hrs by fluorescence polarization assay relative to control
In short: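 hERG binding was measured by fluorescence polarization, using a homogenized membrane preparation containing hERG plus a fluorescent tracer. A drop in FP signal from tracer displacement was read as inhibition. Compounds were tested at 10 μM.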

[11] = molecular target: ATP-dependent translocase ABCB1 (Homo sapiens, UniProt P08183); experiment: Modulation of P-gp-mediated Rhodamine-123 efflux in human Caco-2 cells assessed as Rhodamine-123 accumulation at 10 uM pretreated for 30 mins in presence or absence of Zos followed by Rho-123 addition and measured after 90 mins by fluorescence spectroscopy; format: cell-based; conditions: caco-2, 2 h, time 120 min
In short: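 Caco-2 cells were exposed to compounds at 10 μM during incubation with the P-gp substrate rhodamine 123 (5 μM). Zosuquidar served as the specific P-gp inhibitor. Cellular rhodamine 123 was read by fluorescence spectroscopy. Mean ± SEM of at least three independent experiments in triplicate.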

SH-SY5Y [12] = experiment: Protection against iron(III)-induced damage in human SH-SY5Y cells assessed as increase in lysosomal activity at 10 uM pretreated for 30 mins followed by iron(III) treatment after 24 hrs by NR uptake assay relative to control; format: functional; conditions: time 24.5 hrs
In short: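 Differentiated SH-SY5Y cells were pretreated with compounds at 1 or 10 μM for 30 min, then exposed to iron(III) at 1000 or 1500 μM for 24 h. Viability was read by neutral red uptake. Mean ± SD of three independent experiments, two-way ANOVA.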

ATP-dependent translocase ABCB1, sequence (P08183 whole entry): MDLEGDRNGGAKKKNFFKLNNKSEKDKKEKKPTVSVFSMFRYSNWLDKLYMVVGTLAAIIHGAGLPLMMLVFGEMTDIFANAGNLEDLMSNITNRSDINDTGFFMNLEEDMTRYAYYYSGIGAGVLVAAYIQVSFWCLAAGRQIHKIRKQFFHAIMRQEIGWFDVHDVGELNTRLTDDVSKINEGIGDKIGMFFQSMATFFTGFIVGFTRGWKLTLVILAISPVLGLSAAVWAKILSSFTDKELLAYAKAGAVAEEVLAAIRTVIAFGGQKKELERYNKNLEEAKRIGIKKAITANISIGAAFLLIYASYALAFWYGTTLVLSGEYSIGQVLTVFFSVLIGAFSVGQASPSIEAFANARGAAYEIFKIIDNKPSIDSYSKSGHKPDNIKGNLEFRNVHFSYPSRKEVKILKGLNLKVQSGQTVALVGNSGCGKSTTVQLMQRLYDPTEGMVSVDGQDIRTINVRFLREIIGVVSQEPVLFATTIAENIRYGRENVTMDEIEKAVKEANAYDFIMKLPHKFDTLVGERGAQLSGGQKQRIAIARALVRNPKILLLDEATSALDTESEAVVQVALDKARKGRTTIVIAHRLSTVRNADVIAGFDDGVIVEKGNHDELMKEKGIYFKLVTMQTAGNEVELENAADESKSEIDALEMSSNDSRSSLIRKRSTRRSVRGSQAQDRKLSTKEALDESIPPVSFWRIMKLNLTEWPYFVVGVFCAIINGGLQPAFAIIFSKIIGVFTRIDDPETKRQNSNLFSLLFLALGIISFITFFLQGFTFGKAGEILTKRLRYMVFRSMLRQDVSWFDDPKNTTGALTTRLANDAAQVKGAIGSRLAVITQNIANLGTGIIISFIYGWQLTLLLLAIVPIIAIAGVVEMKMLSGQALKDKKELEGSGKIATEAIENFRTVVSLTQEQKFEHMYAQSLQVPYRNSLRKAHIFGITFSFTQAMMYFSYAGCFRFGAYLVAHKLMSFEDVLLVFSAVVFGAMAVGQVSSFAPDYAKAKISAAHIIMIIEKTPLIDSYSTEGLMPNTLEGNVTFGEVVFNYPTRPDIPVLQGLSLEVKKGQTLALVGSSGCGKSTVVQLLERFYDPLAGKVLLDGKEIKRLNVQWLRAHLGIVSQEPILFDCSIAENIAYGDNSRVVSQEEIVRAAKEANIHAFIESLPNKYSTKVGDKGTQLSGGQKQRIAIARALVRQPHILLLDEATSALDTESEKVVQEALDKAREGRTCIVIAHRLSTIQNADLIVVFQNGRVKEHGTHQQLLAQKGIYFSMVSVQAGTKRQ
hERG, sequence (Q12809 whole entry): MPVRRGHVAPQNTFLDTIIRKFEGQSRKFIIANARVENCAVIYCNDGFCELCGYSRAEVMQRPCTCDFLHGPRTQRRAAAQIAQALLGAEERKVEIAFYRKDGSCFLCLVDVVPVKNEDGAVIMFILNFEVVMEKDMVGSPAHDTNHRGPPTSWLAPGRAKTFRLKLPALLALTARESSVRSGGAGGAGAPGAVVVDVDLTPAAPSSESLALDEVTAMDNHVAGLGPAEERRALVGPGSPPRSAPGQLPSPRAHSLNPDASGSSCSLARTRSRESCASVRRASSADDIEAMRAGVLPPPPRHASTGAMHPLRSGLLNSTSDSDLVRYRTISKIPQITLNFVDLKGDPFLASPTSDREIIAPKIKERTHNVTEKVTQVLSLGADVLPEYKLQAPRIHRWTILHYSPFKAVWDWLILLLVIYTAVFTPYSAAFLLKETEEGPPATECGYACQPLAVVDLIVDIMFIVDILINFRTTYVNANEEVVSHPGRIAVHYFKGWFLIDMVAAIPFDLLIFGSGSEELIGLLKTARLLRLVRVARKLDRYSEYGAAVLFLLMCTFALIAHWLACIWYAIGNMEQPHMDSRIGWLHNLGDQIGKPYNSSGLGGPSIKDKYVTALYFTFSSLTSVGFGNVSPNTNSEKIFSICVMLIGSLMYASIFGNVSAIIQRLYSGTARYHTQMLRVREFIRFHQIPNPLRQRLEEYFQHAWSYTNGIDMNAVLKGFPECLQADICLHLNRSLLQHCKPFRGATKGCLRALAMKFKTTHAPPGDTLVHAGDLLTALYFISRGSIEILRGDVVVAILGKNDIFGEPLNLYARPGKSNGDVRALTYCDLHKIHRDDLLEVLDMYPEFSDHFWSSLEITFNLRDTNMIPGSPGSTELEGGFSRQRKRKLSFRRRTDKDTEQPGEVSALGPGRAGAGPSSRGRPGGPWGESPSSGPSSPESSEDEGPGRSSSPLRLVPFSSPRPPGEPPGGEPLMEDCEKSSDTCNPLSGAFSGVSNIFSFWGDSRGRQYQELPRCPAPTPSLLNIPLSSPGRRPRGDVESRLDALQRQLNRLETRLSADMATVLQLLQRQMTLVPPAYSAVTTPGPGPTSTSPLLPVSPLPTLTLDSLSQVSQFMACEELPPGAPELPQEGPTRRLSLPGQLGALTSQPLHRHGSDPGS

O=C(Nc1cccc(Cl)c1)c1csc2ccccc2c1=O
IC50 [1]: 1.52 nM | inhibition at 0.5 h, 10 µM (MAO-A): 0.7% | Ratio IC50 (Homo sapiens): > 6570 | TDI [2]: Active | inhibition (INH) [3]: Active | Activity (SH-SY5Y [4]): Non-Toxic | Activity (Caco-2): Non-Toxic | Activity (HUVEC [5]): < 10% | Activity (HEK293 [6]): < 10% | Activity (MCF7 [7]): < 10% | IC50 (HUVEC [8]): Not Active | IC50 (HEK293 [9]): Not Active | IC50 (MCF7 [10]): Not Active | inhibition at 2 h, 10 µM (hERG): < 10% | Activity [11]: Not Active | Activity (SH-SY5Y [12]): 63%
